# Source: PubChem BioAssay
# E coli WT exp = E. coli BW25113 growth inhibition, expanded screen; growth inhibition, % at 100 µM; OD600 absorbance; actives 0.15% (n = 98,000);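 active = growth inhibition above about 50% at one test dose, limit read from the data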;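 also: growth measured after 20 h incubation at 37 °C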
# PLAP act = activates human placental alkaline phosphatase; purified PLAP enzyme, luminescent substrate read-out; hits give high values; activation fold at 20 µM; AID 696; actives 1.2% (n = 96,000); in the data active = activation fold above about 2
# Target sequence (P05187 whole entry, looked up): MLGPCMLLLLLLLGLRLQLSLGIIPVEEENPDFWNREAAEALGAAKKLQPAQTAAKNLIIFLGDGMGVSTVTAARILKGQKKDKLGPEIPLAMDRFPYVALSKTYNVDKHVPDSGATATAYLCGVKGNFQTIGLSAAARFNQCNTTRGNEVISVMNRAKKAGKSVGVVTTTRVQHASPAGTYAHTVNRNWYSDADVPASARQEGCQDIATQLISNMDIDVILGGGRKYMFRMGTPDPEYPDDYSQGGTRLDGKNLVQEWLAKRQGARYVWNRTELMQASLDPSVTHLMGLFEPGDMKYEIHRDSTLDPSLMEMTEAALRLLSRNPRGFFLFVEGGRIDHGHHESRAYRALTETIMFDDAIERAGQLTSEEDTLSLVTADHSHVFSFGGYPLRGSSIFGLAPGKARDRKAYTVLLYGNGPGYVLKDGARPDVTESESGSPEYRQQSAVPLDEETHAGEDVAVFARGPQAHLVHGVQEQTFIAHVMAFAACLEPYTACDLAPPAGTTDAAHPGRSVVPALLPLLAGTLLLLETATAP
# tolC growth inh = growth inhibitors of E. coli BW25113 tolC mutant; actives 2.2% (n = 65,000); OD615; AID 573; growth inhibition, % at 10 µM (by protocol);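 active = growth inhibition at or above a cutoff equal to the mean over every tested compound plus 3 SD, cut at about 60% in these data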;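 also: growth measured after 20 h incubation at 37 °C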
#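 Assay system: tolC-deleted E. coli BW25113. Medium: kanamycin-containing LB broth (50 µg/mL). Dosing: 10 µM final, single dose. Timing: bacterial growth with compound for 20 h at 37 °C. Detection: A615 absorbance measurement. Read-out basis: growth inhibition in percent.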
# HePTP inhibitor = human HePTP phosphatase inhibition | P35236 | recombinant HePTP phosphatase activity, OD absorbance | inhibition, % at 20 µM | actives 0.64% (n = 110,000); in the data active = inhibition above about 50%;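 also: plate controls were vehicle for no effect and reference inhibitor for full effect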
# PostGolgi yeast = growth inhibition of a yeast mutant, post-Golgi transport screen | post-Golgi transport phenotypic cell assay | inhibition, % at 10 µM | actives 0.9% (n = 98,000);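 also: yeast cells grown in 1536-well plates; yeast grown about 18 h at 30C before absorbance read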
# PostGolgi ctrl = growth of the yeast control strain, post-Golgi counter-screen. efflux-deficient yeast background strain, growth absorbance A615, 16 h. inhibition, % at 10 µM. actives 5% (n = 98,000). AID 738
# An asterisk follows results filed as active; . = no result given. In the library only some 5.4% were active in any assay of this set; here they are far more common. Rule as the data show it, unless noted: active = inhibition above about 30%; inactive = the rest.
SMILES,E coli WT exp,PLAP act,tolC growth inh,HePTP inhibitor,PostGolgi yeast,PostGolgi ctrl
Cc1nc2c(-c3ccc(F)cc3)c(C)nn2c(C)c1CCC(=O)N1CCC(Cc2ccccc2)CC1,-13,1.7,.,.,5,32*
Cc1ccc(-c2ccc(C(=O)Nc3cccnc3)o2)cc1Cl,.,.,.,8,.,.
CCN(Cc1ccccc1)C(=O)c1cc2c(=O)oc3ccc(C)cc3c2s1,-22,1.6,.,.,5,47*
N#Cc1cc2c(nc1SCc1cccnc1)CCC2,10,0.8,6,12,6,4
Cc1cc(NC(=O)c2c(F)cccc2F)n(-c2nc3ccccc3[nH]2)n1,-7,1.2,.,.,-1,30*
O=C(CCSc1ccc(Cl)cc1)NC12CC3CC(CC(C3)C1)C2,-16,0.7,.,.,9,43*
CCC(=O)N(CCC1(c2ccccc2)CCOC(C)(C)C1)Cc1ccc(N(C)C)cc1 (stereo not given),.,.,.,-1,.,.
Cc1ccc(OC(=O)c2ccc(N3CCOCC3)c([N+](=O)[O-])c2)cc1,-6,1,.,.,-22,38*
C=CCNC(=O)c1onc(CSc2ccc(F)cc2)c1C(=O)O,-11,1,.,.,0,-2
O=C(Nc1ccc(Br)cn1)c1cccc(Cl)c1,.,.,.,-9,.,.
Cc1ccnc(N2C(=O)c3ccc(C(=O)O)cc3C2=O)c1,.,.,.,5,.,.
CCOC(=O)/C(C#N)=C1/C=Nc2ccccc2N1,3,1,2,-2,-3,41*
Cc1ccc(-c2[nH]nc(N)c2N=Nc2cccc(Cl)c2C)cc1,-16,1.1,.,.,15,45*
Cc1ccc(-n2c(=O)c3c(n4c(=S)[nH]nc24)-c2ccccc2CC32CCCCC2)cc1,.,.,.,-4,.,.
CS(=O)(=O)NNC(=O)[C@H]1C[C@H]1c1ccccc1,.,.,.,-1,.,.
Cc1ccc(/C=C/C(=O)Nc2ccc(F)c([N+](=O)[O-])c2)cc1,.,.,.,5,.,.
COCCNC(=O)COc1cccc(Oc2ccccc2)c1,3,1.1,6,1,12,31*
CCc1cc2c3c(c(=O)oc2cc1OC)CCCC3,-6,0.9,32,7,-2,49*
CC1=CC(C)(C)N(S(=O)(=O)c2ccc(C)cc2)c2ccc(C)cc21,-9,0.6,.,-12,1,60*
O=S(=O)(Nc1ccc(N2CCCCC2)cc1)c1cccc2cccnc12,-8,0.8,5,4,1,38*
N=c1c2c(-c3ccccc3)c(-c3ccccc3)n(Cc3ccccc3)c2ncn1CCCn1ccnc1,28,.,23,15,95*,77*
Cc1onc(-c2ccccc2Cl)c1C(=O)Nc1nnc(-c2ccc(F)cc2)s1,-10,1.3,44,-6,18,35*
COc1cc(Nc2nnc(C)s2)c(Cl)cc1Cl,4,1.1,.,.,-3,9
O=C(COC(=O)COc1ccc(Nc2ccccc2)cc1)NCc1ccco1,-5,1,-1,3,0,5
CC(C)c1ccc(OCC(O)CN2CCN(c3ccccc3)CC2)cc1 (stereo not given),0,1.7,54,5,51*,63*
SMILES,E coli WT exp,PLAP act,tolC growth inh,HePTP inhibitor,PostGolgi yeast,PostGolgi ctrl
Cc1cc2cc(CN(CCN3CCOCC3)C(=O)Nc3ccccc3F)c(=O)[nH]c2cc1C,3,1.3,19,7,18,0
CC1CCCCN1c1nnc(NC(=O)c2cc(-c3ccc(Br)cc3)on2)s1 (stereo not given),-15,1.3,.,.,3,46*
O=C1NC(=S)S/C1=C\c1ccccc1[N+](=O)[O-],.,.,.,93*,.,.
O=C1/C(=C/c2ccccc2OCc2ccc([N+](=O)[O-])cc2)SC(=S)N1c1ccccc1,.,.,.,9,.,.
O=[N+]([O-])c1ccc(/C=N/Nc2nc(N3CCCCC3)nc(N3CCCCC3)n2)o1,-1,1.4,.,.,12,49*
O=C(Nc1ccc(-c2nc3ccccc3[nH]2)cc1)c1ccccc1,.,.,.,8,.,.
O=C(Nc1ccc(Cl)c(Cl)c1)N(Cc1cccnc1)Cc1ccco1,-11,0.9,45,9,96*,105*
O=C(O)CCCCCN1C(=O)/C(=C/c2cccc(F)c2)SC1=S,.,.,.,13,.,.
CC(C)CNC(=O)c1ccc(COc2ccc(Cl)cc2Cl)o1,13,1,.,.,-9,32*
O=C(Nc1ccccc1Cl)C1CCN(Cc2cnn(-c3ccccc3)c2-n2cccc2)CC1,-7,2*,.,.,10,1
CCn1c2ccccc2c2cc(C3C(C#N)=C(N)Oc4n[nH]c(COC)c43)ccc21 (stereo not given),0,1.5,71*,4,6,13
COc1ccc(NC(=O)CSc2ncn[nH]2)c([N+](=O)[O-])c1,9,1,.,.,2,1
COc1ccc2c(c1)CCc1c(C(=O)N3CCOCC3)noc1-2,-3,1.5,-2,4,19,-1
Cc1cc(C(=O)OC(C)C(=O)Nc2nc(-c3ccccc3)cs2)c(C)o1 (stereo not given),-13,0.8,.,.,0,37*
COc1cccc(NC(=O)c2ccccc2-c2nc(-c3cccc(C)c3)no2)c1,-25,1.3,38,5,-3,34*
CC1CC(C)CN(c2ccc(-n3cnnn3)cc2[N+](=O)[O-])C1 (stereo not given),-7,1,.,.,6,17
CN1C(=O)c2ccccc2Sc2ccc(NC(=O)NC3CC3)cc21,1,1.3,-4,-4,3,9
Cc1ccc(-c2nc3cc(NS(=O)(=O)c4ccc(C)cc4)ccc3o2)cc1,-13,1.6,.,.,14,59*
O=C(O)CCCC(=O)Nc1ccc(C(=O)NCc2cccnc2)cc1,4,0.9,-11,8,-15,36*
CCOC(=O)C1NN=C(C(=O)c2ccccc2)C1c1ccc(OC)cc1 (stereo not given),.,.,.,104*,.,.
O=C1NC(=S)S/C1=C/c1ccc(-c2ccc(C(=O)O)c(Cl)c2)o1,.,.,.,6,.,.
CCCc1ncc(C(O)c2ccc(OCC)cc2)n1C (stereo not given),.,.,.,-6,.,.
COc1ccc(CCn2nnnc2C(C(C)C)N2CCN(c3ncccn3)CC2)cc1OC (stereo not given),1,1.6,-1,3,-1,35*
O=C(CSc1ncn[nH]1)Nc1nnc(-c2ccccc2)s1,0,2.3*,15,-7,-1,6
C=CCc1cccc2cc(C(=O)N(Cc3ccccc3)Cc3ccccc3)c(=O)oc12,.,.,.,6,.,.
CN1CCC(=NNC(=O)CSCc2ccccc2)CC1,-3,0.9,.,.,-4,39*
